According to ChEMBL document CHEMBL4316616, “Efficacy of TLR7 agonistic imidazoquinoline as immunochemotherapeutic agent against P. Berghei ANKA infected rodent host” (Bioorg Med Chem Lett, 2019):
Activity calls are given as the source filed them. No cut-off for these calls is given here.

Key:
Plasmodium berghei [1] = test: Antiparasitic activity against Plasmodium berghei ANKA infected in Swiss albino mouse assessed as reduction in parasitemia at 10 mg/kg, po by Peter's 4 day test; assay type: functional; design: scale not given: the % may be the effect or the level left
[2] = Toxicity in Laca mouse infected with Plasmodium berghei ANKA assessed as death at 10 mg/kg, po administered for 4 days measured on day 21; assay type: organism-based; settings: in vivo, 96 h
In short: (§1)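 Groups of 6 mice, infected i.p. on D0 with 1x10⁶ P. berghei ANKA parasitized RBCs. Chloroquine 10 mg/kg given orally in 0.2 mL/mouse daily D0–D3. Infected PBS-dosed and uninfected controls were included. Mice were followed for survival, with parasitemia checked on Giemsa-stained thin blood smears of individual mice.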

Plasmodium berghei [3] = test: Antiparasitic activity against Plasmodium berghei ANKA infected in Laca mouse assessed as reduction in CD4+ cell level in brain at 10 mg/kg, po administered for 4 days measured on day 10 and 21 by flow cytometry; assay type: functional, organism-based
Plasmodium berghei [4] = test: Antiparasitic activity against Plasmodium berghei ANKA infected in Laca mouse assessed as increase in serum IL-27 level at 10 mg/kg, po administered for 4 days measured on day 10 by sandwich ELISA; assay type: functional, organism-based
Plasmodium berghei [5] = test: Antiparasitic activity against Plasmodium berghei ANKA infected in Laca mouse assessed as increase in serum IL-10 level at 10 mg/kg, po administered for 4 days measured on day 10 by sandwich ELISA; assay type: functional, organism-based
Plasmodium berghei [6] = test: Antiparasitic activity against Plasmodium berghei ANKA infected in Laca mouse assessed as decrease in serum TNFalpha level at 10 mg/kg, po administered for 4 days measured on day 10 by sandwich ELISA; assay type: functional, organism-based
Plasmodium berghei [7] = test: Antiparasitic activity against Plasmodium berghei ANKA infected in Laca mouse assessed as reduction in CD8+ cell level in brain at 10 mg/kg, po administered for 4 days measured on day 10 by flow cytometry; assay type: functional, organism-based
Plasmodium berghei [8] = test: Antiparasitic activity against Plasmodium berghei ANKA infected in Laca mouse assessed as increase in CD3+ cell level in spleen at 10 mg/kg, po administered for 4 days measured on day 10 by flow cytometry; assay type: functional, organism-based
Plasmodium berghei [9] = test: Antiparasitic activity against Plasmodium berghei ANKA infected in Laca mouse assessed as reduction in CD3+ cell level in brain at 10 mg/kg, po administered for 4 days measured on day 10 by flow cytometry; assay type: functional, organism-based
Plasmodium berghei [10] = test: Antiparasitic activity against Plasmodium berghei ANKA infected in Laca mouse assessed as reduction in parasitemia at 10 mg/kg, po administered for 4 days measured up to day 15 by Giemsa-staining based assay; assay type: functional, organism-based
Plasmodium berghei [11] = test: Antiparasitic activity against Plasmodium berghei ANKA infected in Laca mouse assessed as increase in IFN-gamma level in serum at 10 mg/kg, po administered for 4 days measured on day 10 by sandwich ELISA
Plasmodium berghei [12] = test: Antiparasitic activity against Plasmodium berghei ANKA infected in Laca mouse assessed as increase in serum IL-12 level at 10 mg/kg, po administered for 4 days measured on day 10 by sandwich ELISA; assay type: functional, organism-based
Plasmodium berghei [13] = test: Antiparasitic activity against Plasmodium berghei ANKA infected in Laca mouse assessed as parasitemia at 10 mg/kg, po administered for 4 days measured on day 17 by Giemsa-staining based assay; assay type: functional
Plasmodium berghei [14] = test: Antimalarial activity against Plasmodium berghei ANKA infected in Swiss albino mouse assessed as reduction in parasitemia at 25 mg/kg, po for 4 days dosed 2 hrs post infection and measured 5 days post infection by Giemsa staining based Peter's 4 day test; assay type: functional; design: scale not given: the % may be the effect or the level left
Plasmodium berghei [15] = test: Antiparasitic activity against Plasmodium berghei ANKA infected in Laca mouse assessed as increase in Treg cell level in brain at 10 mg/kg, po administered for 4 days measured on day 10 by flow cytometry; assay type: functional, organism-based
[16] = Toxicity in Laca mouse infected with Plasmodium berghei ANKA assessed as death at 10 mg/kg, po administered for 4 days measured after 21 days; assay type: organism-based; settings: in vivo, 504 h; in short: as §1
Plasmodium berghei [17] = test: Antiparasitic activity against Plasmodium berghei ANKA infected in Laca mouse assessed as parasitemia at 10 mg/kg, po administered for 4 days measured on day 21 by Giemsa-staining based assay; assay type: functional

CCN(CC)CCCC(C)Nc1ccnc2cc(Cl)ccc12 (configuration not stated) [CHLOROQUINE]
Activity (Plasmodium berghei [1]): 58.3%
Activity [2]: Toxic
Activity (Plasmodium berghei [3]): Active
Activity (Plasmodium berghei [4]): Active
Activity (Plasmodium berghei [5]): Active
Activity (Plasmodium berghei [6]): Active
Activity (Plasmodium berghei [7]): Active
Activity (Plasmodium berghei [8]): Active
Activity (Plasmodium berghei [9]): Active
Activity (Plasmodium berghei [10]): Active
Activity (Plasmodium berghei [11]): Active
Activity (Plasmodium berghei [12]): Active
Activity (Plasmodium berghei [13]): 5.99%
Activity (Plasmodium berghei [14]): 89.04%
Activity (Plasmodium berghei [15]): Active
Activity [16]: Toxic
Activity (Plasmodium berghei [17]): 10.76%
